According to ChEMBL document CHEMBL1143835, “Antipropionibacterial activity of BAL19403, a novel macrolide antibiotic” (2007):
Converted amounts (≈) assume the structure as drawn.

What was measured:
[1] = test system: Cutibacterium acnes; test: Antibacterial activity against drug-resistant Propionibacterium acnes P401:5 after 48 hrs by broth microdilution method; assay type: functional
Summary of the method: (§1)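 Broth microdilution MIC in Wilkins-Chalgren broth without lysed horse blood, following CLSI anaerobe guidelines. Plates were held in anaerobic jars with atmosphere generators (O2 <0.1% by 2.5 h, CO2 >15% by 24 h) at 35 to 37°C for 48 h. Growth was read with an illuminated plate reader and magnifying mirror.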

[2] = test system: Cutibacterium acnes; test: Antibacterial activity against drug-resistant Propionibacterium acnes SW10 after 48 hrs by broth microdilution method; assay type: functional; summary of the method: as §1
[3] = test system: Cutibacterium acnes; test: Antibacterial activity against drug-resistant Propionibacterium acnes SW11 after 48 hrs by broth microdilution method; assay type: functional; summary of the method: as §1
[4] = test system: Cutibacterium acnes; test: MBC/MIC ratio of Propionibacterium acnes SW101T; assay type: functional
Summary of the method: (§2)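 MIC by CLSI broth microdilution in Wilkins-Chalgren broth in anaerobic jars (O2 <0.1%, CO2 >15%), read after 48 h at 35–37°C on an illuminated plate reader. For MBC, samples were plated onto Wilkins-Chalgren agar and incubated anaerobically for 72 h at 35–37°C before growth was scored.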

[5] = test system: Cutibacterium acnes; test: Antibacterial activity against drug-resistant Propionibacterium acnes P95 after 48 hrs by broth microdilution method; assay type: functional; summary of the method: as §1
[6] = test system: Cutibacterium acnes; test: Antibacterial activity against drug-resistant Propionibacterium acnes SP64E after 48 hrs by broth microdilution method; assay type: functional; summary of the method: as §1
[7] = test system: Cutibacterium acnes; test: Antibacterial activity against drug-resistant Propionibacterium acnes EG7NS after 48 hrs by broth microdilution method; assay type: functional; summary of the method: as §1
[8] = test system: Cutibacterium acnes; test: MBC/MIC ratio of Propionibacterium acnes EG7NS; assay type: functional; summary of the method: as §2
[9] = test system: Cutibacterium acnes; test: Antibacterial activity against drug-resistant Propionibacterium acnes SW26 after 48 hrs by broth microdilution method; assay type: functional; summary of the method: as §1
[10] = test system: Cutibacterium acnes; test: MBC/MIC ratio of Propionibacterium acnes P95; assay type: functional; summary of the method: as §2
[11] = test system: Cutibacterium acnes; test: Antibacterial activity against drug-resistant Propionibacterium acnes GE46EB after 48 hrs by broth microdilution method; assay type: functional; summary of the method: as §1
[12] = test system: Staphylococcus aureus; test: Antibacterial activity against methicillin-resistant Staphylococcus aureus after 20 to 24 hrs by broth microdilution method
[13] = test system: Corynebacterium minutissimum; test: Antibacterial activity against Corynebacterium minutissimum after 48 hrs by broth microdilution method; assay type: functional
Summary of the method: (§3)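 Broth microdilution per CLSI in cation-adjusted Mueller-Hinton broth supplemented with 0.5% (vol/vol) Tween 80. Plates incubated at 35°C in ambient air for 44 to 48 h, then read visually. MICs in μg/ml; a geometric mean MIC was calculated across the corynebacterial strains.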

[14] = test system: Streptococcus equi subsp. zooepidemicus; test: Antibacterial activity against Streptococcus equi subsp. zooepidemicus after 48 hrs by broth microdilution method; assay type: functional
[15] = test system: Cutibacterium acnes; test: Antibacterial activity against drug-resistant Propionibacterium acnes SW16 after 48 hrs by broth microdilution method; assay type: functional; summary of the method: as §1
[16] = test system: Propionibacterium granulosum; test: Antibacterial activity against drug-resistant Propionibacterium granulosum NCTC-11865 after 48 hrs by broth microdilution method; assay type: functional; conditions: Cutibacterium granulosum, NCTC-11865, 48 h; summary of the method: as §1
[17] = test system: Staphylococcus aureus; test: Antibacterial activity against methicillin-susceptible Staphylococcus aureus after 48 hrs by broth microdilution method; assay type: functional
[18] = test system: Cutibacterium acnes; test: Antibacterial activity against drug-resistant Propionibacterium acnes P95 after 72 hrs; assay type: functional
Summary of the method: (§4)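 MBC for P. acnes followed MIC assays by standard methodology. Samples were plated on Wilkins-Chalgren agar, incubated anaerobically in GENbox jars at 35 to 37°C, and examined for growth after 72 h.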

[19] = test system: Cutibacterium acnes; test: MBC/MIC ratio of Propionibacterium acnes SW3CD; assay type: functional; summary of the method: as §2
[20] = test system: Corynebacterium jeikeium; test: Antibacterial activity against Corynebacterium jeikeium after 48 hrs by broth microdilution method; assay type: functional; summary of the method: as §3
[21] = test system: Cutibacterium acnes; test: Antibacterial activity against drug-resistant Propionibacterium acnes SW101T after 48 hrs by broth microdilution method; assay type: functional; summary of the method: as §1
[22] = test system: Cutibacterium acnes; test: Antibacterial activity against drug-resistant Propionibacterium acnes D-04/97 after 48 hrs by broth microdilution method; assay type: functional; summary of the method: as §1
[23] = test system: Staphylococcus epidermidis; test: Antibacterial activity against Staphylococcus epidermidis after 48 hrs by broth microdilution method; assay type: functional
[24] = test system: Corynebacterium diphtheriae; test: Antibacterial activity against Corynebacterium diphtheriae after 48 hrs by broth microdilution method; assay type: functional; summary of the method: as §3
[25] = test system: Cutibacterium acnes; test: Antibacterial activity against drug-resistant Propionibacterium acnes EG7NS after 72 hrs; assay type: functional; summary of the method: as §4
[26] = test system: Cutibacterium acnes; test: Antibacterial activity against drug-resistant Propionibacterium acnes P429:1 (SC) after 48 hrs by broth microdilution method; assay type: functional; summary of the method: as §1
[27] = test system: Cutibacterium acnes; test: Antibacterial activity against drug-resistant Propionibacterium acnes EG13NS after 48 hrs by broth microdilution method; assay type: functional; summary of the method: as §1
[28] = test system: Cutibacterium acnes; test: Antibacterial activity against drug-resistant Propionibacterium acnes SW101CDA after 48 hrs by broth microdilution method; assay type: functional; summary of the method: as §1
[29] = test system: Cutibacterium acnes; test: Antibacterial activity against drug-resistant Propionibacterium acnes EG3NS after 48 hrs by broth microdilution method; assay type: functional; summary of the method: as §1
[30] = test system: Cutibacterium acnes; test: Antibacterial activity against drug-resistant Propionibacterium acnes P425:1 after 48 hrs by broth microdilution method; assay type: functional; summary of the method: as §1
[31] = test system: Cutibacterium acnes; test: Antibacterial activity against drug-resistant Propionibacterium acnes SW54EA after 48 hrs by broth microdilution method; assay type: functional; summary of the method: as §1
[32] = test system: Cutibacterium acnes; test: Antibacterial activity against drug-resistant Propionibacterium acnes SW17 after 48 hrs by broth microdilution method; assay type: functional; summary of the method: as §1
[33] = test system: Corynebacterium amycolatum; test: Antibacterial activity against Corynebacterium amycolatum after 48 hrs by broth microdilution method; assay type: functional; summary of the method: as §3
[34] = test system: Cutibacterium acnes; test: Antibacterial activity against drug-resistant Propionibacterium acnes OK8/97 after 48 hrs by broth microdilution method; assay type: functional; summary of the method: as §1
[35] = test system: Cutibacterium acnes; test: Antibacterial activity against drug-resistant Propionibacterium acnes GE4E after 48 hrs by broth microdilution method; assay type: functional; summary of the method: as §1
[36] = test system: Streptococcus pyogenes; test: Antibacterial activity against Streptococcus pyogenes after 20 to 24 hrs by broth microdilution method
[37] = test system: Cutibacterium acnes; test: Antibacterial activity against drug-resistant Propionibacterium acnes P429:1 (BC) after 48 hrs by broth microdilution method; assay type: functional; summary of the method: as §1
[38] = test system: Cutibacterium acnes; test: Antibacterial activity against drug-resistant Propionibacterium acnes P:413 after 48 hrs by broth microdilution method; assay type: functional; summary of the method: as §1
[39] = test system: Staphylococcus aureus; test: Antibacterial activity against borderline oxacillin-resistant Staphylococcus aureus after 20 to 24 hrs by broth microdilution method
[40] = Antibacterial activity against Streptococcus dysgalactiae subsp. dysgalactiae after 48 hrs by broth microdilution method; assay type: functional
[41] = test system: Cutibacterium acnes; test: Antibacterial activity against drug-resistant Propionibacterium acnes FG7E after 48 hrs by broth microdilution method; assay type: functional; summary of the method: as §1
[42] = test system: Cutibacterium acnes; test: Antibacterial activity against drug-resistant Propionibacterium acnes P322:2 after 48 hrs by broth microdilution method; assay type: functional; summary of the method: as §1
[43] = test system: Cutibacterium acnes; test: Antibacterial activity against drug-resistant Propionibacterium acnes SW3CD after 48 hrs by broth microdilution method; assay type: functional; summary of the method: as §1
[44] = test system: Cutibacterium acnes; test: Antibacterial activity against drug-resistant Propionibacterium acnes SW3CD after 72 hrs; assay type: functional; summary of the method: as §4
[45] = test system: Propionibacterium granulosum; test: Antibacterial activity against drug-resistant Propionibacterium granulosum QK6/92 after 48 hrs by broth microdilution method
[46] = test system: Cutibacterium acnes; test: MBC/MIC ratio of Propionibacterium acnes GE4E; assay type: functional; summary of the method: as §2
[47] = test system: Cutibacterium acnes; test: Antibacterial activity against drug-resistant Propionibacterium acnes SW101T after 72 hrs; assay type: functional; summary of the method: as §4
[48] = test system: Cutibacterium acnes; test: Antibacterial activity against drug-resistant Propionibacterium acnes GE4E after 72 hrs; assay type: functional; summary of the method: as §4

CCC[C@@H]1C[C@@H](C(=O)N[C@@H]([C@H]2O[C@H](SC)[C@H](O)[C@@H](O)[C@H]2O)[C@H](C)Cl)N(C)C1 [CLINDAMYCIN]
MIC [1]: 1 µg/mL (≈ 2.35 µM)
MIC [2]: 0.125 µg/mL (≈ 0.294 µM)
MIC [3]: 0.5 µg/mL (≈ 1.18 µM)
Ratio [4]: >2
MIC [5]: 0.5 µg/mL (≈ 1.18 µM)
MIC [6]: > 512 µg/mL
MIC [7]: ≤ 0.06 µg/mL
Ratio [8]: >=533
MIC [9]: ≤ 0.06 µg/mL
Ratio [10]: >64
MIC [11]: 512 µg/mL (≈ 1200 µM)
MIC [12]: 1.16 µg/mL (≈ 2.73 µM)
MIC [13]: 7.97 µg/mL (≈ 18.8 µM)
MIC [14]: 0.11 µg/mL (≈ 0.259 µM)
MIC [15]: ≤ 0.06 µg/mL
MIC [16]: ≤ 0.06 µg/mL
MIC [17]: 1.16 µg/mL (≈ 2.73 µM)
MBC [18]: 32 µg/mL (≈ 75.3 µM)
Ratio [19]: >4
MIC [20]: 7.97 µg/mL (≈ 18.8 µM)
MIC [21]: 256 µg/mL (≈ 602 µM)
MIC [22]: 0.125 µg/mL (≈ 0.294 µM)
MIC [23]: 1.12 µg/mL (≈ 2.64 µM)
MIC [24]: 7.97 µg/mL (≈ 18.8 µM)
MBC [25]: > 32 µg/mL
MIC [26]: 4 µg/mL (≈ 9.41 µM)
MIC [27]: ≤ 0.06 µg/mL
MIC [28]: ≥ 512 µg/mL
MIC [29]: 0.25 µg/mL (≈ 0.588 µM)
MIC [30]: 512 µg/mL (≈ 1200 µM)
MIC [31]: 32 µg/mL (≈ 75.3 µM)
MIC [32]: ≤ 0.06 µg/mL
MIC [33]: 7.97 µg/mL (≈ 18.8 µM)
MIC [34]: 0.125 µg/mL (≈ 0.294 µM)
MIC [35]: > 512 µg/mL
MIC [36]: 0.07 µg/mL (≈ 0.165 µM)
MIC [37]: 8 µg/mL (≈ 18.8 µM)
MIC [38]: ≤ 0.06 µg/mL
MIC [39]: 1.16 µg/mL (≈ 2.73 µM)
MIC [40]: 0.12 µg/mL (≈ 0.282 µM)
MIC [41]: ≥ 32 µg/mL
MIC [42]: 4 µg/mL (≈ 9.41 µM)
MIC [43]: 8 µg/mL (≈ 18.8 µM)
MBC [44]: > 32 µg/mL
MIC [45]: 1 µg/mL (≈ 2.35 µM)

CC[C@H]1OC(=O)[C@H](C)[C@@H](O[C@H]2C[C@@](C)(OC)[C@@H](O)[C@H](C)O2)[C@H](C)[C@@H](O[C@@H]2O[C@H](C)C[C@H](N(C)C)[C@H]2O)[C@](C)(OC)C[C@@H](C)C(=O)[C@H](C)[C@H]2[C@H](SCCn3cnc4cccnc43)C(=O)O[C@@]21C
MIC [1]: ≤ 0.06 µg/mL
MIC [2]: ≤ 0.06 µg/mL
MIC [3]: ≤ 0.06 µg/mL
Ratio [4]: >8
MIC [5]: ≤ 0.06 µg/mL
MIC [6]: ≥ 256 µg/mL
MIC [7]: ≤ 0.06 µg/mL
MIC [9]: ≤ 0.06 µg/mL
MIC [11]: 256 µg/mL (≈ 270 µM)
Ratio [46]: >=2
MBC [47]: > 32 µg/mL
MIC [12]: 4.32 µg/mL (≈ 4.55 µM)
MIC [13]: 0.88 µg/mL (≈ 0.927 µM)
MIC [14]: 0.08 µg/mL (≈ 0.0843 µM)
MIC [15]: ≤ 0.06 µg/mL
MIC [16]: ≤ 0.06 µg/mL
MIC [17]: 4.32 µg/mL (≈ 4.55 µM)
MBC [18]: ≤ 0.06 µg/mL
MIC [20]: 0.88 µg/mL (≈ 0.927 µM)
MIC [21]: 4 µg/mL (≈ 4.21 µM)
MIC [22]: ≤ 0.06 µg/mL
MIC [23]: 4.24 µg/mL (≈ 4.47 µM)
MIC [24]: 0.88 µg/mL (≈ 0.927 µM)
MBC [25]: ≤ 0.06 µg/mL
MIC [26]: ≤ 0.06 µg/mL
MIC [27]: ≤ 0.06 µg/mL
MIC [28]: 64 µg/mL (≈ 67.4 µM)
MIC [29]: ≤ 0.06 µg/mL
MIC [30]: 4 µg/mL (≈ 4.21 µM)
MIC [31]: 0.5 µg/mL (≈ 0.527 µM)
MIC [32]: ≤ 0.06 µg/mL
MIC [33]: 0.88 µg/mL (≈ 0.927 µM)
MIC [34]: ≤ 0.06 µg/mL
MIC [35]: 128 µg/mL (≈ 135 µM)
MIC [36]: 0.19 µg/mL (≈ 0.2 µM)
MIC [37]: 0.5 µg/mL (≈ 0.527 µM)
MIC [38]: ≤ 0.06 µg/mL
MIC [39]: 4.32 µg/mL (≈ 4.55 µM)
MIC [40]: 0.12 µg/mL (≈ 0.126 µM)
MIC [41]: 0.5 µg/mL (≈ 0.527 µM)
MIC [42]: 0.25 µg/mL (≈ 0.263 µM)
MIC [43]: ≤ 0.06 µg/mL
MBC [44]: ≤ 0.06 µg/mL
MBC [48]: ≥ 256 µg/mL
MIC [45]: 0.125 µg/mL (≈ 0.132 µM)
